UHRF1 binding = UHRF1 methyl-DNA binding inhibition; Q96T88; actives 0.75% (n = 370,000); UHRF1 binding to methylated oligo, TR-FRET; inhibition, % at 4.4 µM; in the data active = inhibition above about 21%;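 also: UHRF1 SRA domain binding a hemimethylated CpG hairpin DNA probe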
LEDGF integ inh = blocks HIV-1 LEDGF/p75-dependent DNA integration; AID 743269; TR-FRET IN-LEDGF/p75 DNA integration, Eu/Cy5; inhibition, % at 3.7 µM; actives 0.64% (n = 370,000);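 active = inhibition above the screen-wide mean plus 3 SD, cut at about 13% in these data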;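 also: signal is the Cy5 over europium emission ratio at 671 and 618 nm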
NSD2 HMT inh = blocks human histone methyltransferase NSD2. inhibition, % at 12.5 µM. actives 0.54% (n = 310,000). NSD2 peptide methylation, AlphaScreen, 120 min; in the data active = inhibition above about 50%
CASP6 VEID inh = caspase-6 (human) enzyme inhibition | purified caspase-6, Z-VEID-R110 cleavage fluorescence | inhibition, % at 12.5 µM | actives 0.53% (n = 350,000) | AID 686996;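 active = mean inhibition across replicates at least about 35%, with every replicate also reaching that limit, limit read from the data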
Target sequence (P55212 24-179 limits assumed): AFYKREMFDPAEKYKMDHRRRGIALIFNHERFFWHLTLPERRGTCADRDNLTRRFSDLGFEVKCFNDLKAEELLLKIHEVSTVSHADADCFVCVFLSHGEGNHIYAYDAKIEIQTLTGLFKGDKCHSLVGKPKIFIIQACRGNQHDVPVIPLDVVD
Target sequence (P55212 194-293 limits assumed): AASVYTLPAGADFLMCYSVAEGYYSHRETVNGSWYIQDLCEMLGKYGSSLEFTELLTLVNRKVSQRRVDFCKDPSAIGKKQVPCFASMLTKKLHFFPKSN
TDP2 absorb = TDP2 (human) inhibition, absorbance primary screen. inhibition, % at 12.8 µM. recombinant TDP2, T5PNP hydrolysis, p-nitrophenol absorbance 415 nm. actives 0.34% (n = 370,000). O95551. AID 720702;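 active = inhibition above the mean of all tested compounds plus 3 SD, set per campaign, cut at about 25% in these data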
Target sequence (O95551 whole entry, looked up): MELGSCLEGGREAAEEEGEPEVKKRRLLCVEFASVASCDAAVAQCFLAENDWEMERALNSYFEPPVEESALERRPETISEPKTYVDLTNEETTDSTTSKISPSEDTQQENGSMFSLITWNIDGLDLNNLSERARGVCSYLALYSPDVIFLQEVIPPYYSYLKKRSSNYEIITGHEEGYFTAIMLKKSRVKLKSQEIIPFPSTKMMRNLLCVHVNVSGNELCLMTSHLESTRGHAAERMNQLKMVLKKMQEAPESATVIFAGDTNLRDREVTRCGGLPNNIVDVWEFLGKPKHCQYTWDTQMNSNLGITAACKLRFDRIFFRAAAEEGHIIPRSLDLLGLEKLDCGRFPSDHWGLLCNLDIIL
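Assay system: recombinant human TDP2 / Reagent: T5PNP substrate at 5 mM, a TopII-DNA adduct mimic / Measured by: epi absorbance from released p-nitrophenol / Evaluation: % inhibition relative to enzyme-containing and enzyme-free wells / Control set: enzyme-free and DMSO wells / Replicates: each compound tested once, singlicate / Schedule: enzyme reaction with compound for 2 h at 37 °C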
MBD2 inh = inhibitors of human MBD2 binding to methylated oligonucleotide; TR-FRET; inhibition, % at 4.4 µM; actives 0.31% (n = 370,000); in the data active = inhibition above about 13%
AlphaScreen art = interferes with AlphaScreen signal, flagging NSD2 false positives; shares compounds with NSD2 HMT inh; AC35, µM (series often up to 10 µM); actives 9.4% (n = 1,500); AlphaScreen artifact counterscreen, preloaded methylated H4 peptide; call rule not given here
A number is an active result; – = inactive; · = not tested or not shown. Shown are actives, neighbours in structure and some others; about 1.8% of the full set was active somewhere.

SMILES | UHRF1 binding | LEDGF integ inh | NSD2 HMT inh | CASP6 VEID inh | TDP2 absorb | MBD2 inh | AlphaScreen art
CO[C@H]1CN(C)C(=O)c2cc(NS(=O)(=O)c3ccc(Cl)cc3)ccc2OC[C@H](C)N(C)C[C@@H]1C | · | · | · | – | · | · | ·
NN1C(=O)c2cccc3c(C(=O)O)ccc(c23)C1=O | – | – | – | · | – | – | ·
O=C(Cn1cc(COc2cc(F)cc(F)c2)nn1)c1ccc(O)cc1 | – | – | · | – | – | – | ·
Cn1c(=O)c2c(nc(CN3CCc4ccccc4C3)n2CCc2ccccc2)n(C)c1=O | · | · | 68.6 | · | · | · | –
Cc1cccc(N2CCN(S(=O)(=O)c3c(C)nc4scc(C)n4c3=O)CC2C)c1 (stereo not drawn) | – | – | 105.0 | – | – | – | –
C[C@@H]1CN([C@@H](C)CO)C(=O)Cc2cc(NC(=O)NC3CCCCC3)ccc2O[C@H]1CN(C)Cc1ccc(-c2ccccc2)cc1 | · | · | · | – | · | · | ·
O=C(CSc1ccc(Cl)cc1)Nc1cc(-c2nc3ncccc3o2)ccc1Cl | – | – | 50.9 | – | – | – | –
Cn1c(=O)cc2c3c(c(N4CCCCC4)ccc31)C(=O)c1ccccc1-2 | – | – | 71.0 | – | – | – | 7.83µM
Cc1cc(C)n(CCC(=O)N2CCN(S(=O)(=O)c3ccccc3)CC2)n1 | – | – | 54.0 | – | – | – | –
Cc1[nH]ncc1Nc1ccccc1C(C)C | – | – | · | – | – | – | ·
CCCN(CCC)CCCNC(=O)c1ccc(CS(=O)(=O)c2c(Cl)cccc2Cl)o1 | – | – | 62.9 | – | – | – | –
COc1ccc(CCNC(=O)Nc2ccc3c(c2)c(=O)n(C)n3CC=C(C)C)cc1OC | – | – | 52.0 | – | – | – | –
CNC(=S)N/N=C/c1c(Cl)cccc1Cl | – | – | – | – | – | – | ·
COC(=O)c1sc(S(=O)(=O)Nc2ccc(C)c(C)c2)c(C(=O)OC)c1C | – | – | 50.2 | – | – | – | –
COc1ccccc1NC(=O)N1CC(=O)N2[C@H](CO)[C@H](c3ccc(C#Cc4ccccc4)cc3)[C@@H]2C1 | · | · | · | – | · | · | ·
CCOC(=O)c1cc(NC(=O)CN2CCCC2)cc(C(=O)OCC)c1 | – | – | 96.4 | – | – | – | –
Cc1cc(C)c(NC(=O)C2CC(=O)N(c3ccc4c(c3)OCCO4)C2)c(C)c1 (stereo not drawn) | – | – | 106.2 | · | – | – | –
Cc1ccccc1C1=C/C(=C(\SS/C(C(=O)c2ccc(OCC(=O)O)c(Cl)c2Cl)=C2\C=C(c3ccccc3C)SS2)C(=O)c2ccc(OCC(=O)O)c(Cl)c2Cl)SS1 | – | – | 53.1 | 46.0 | – | – | 5.2µM
Nc1ncnc(NCc2ccccc2)c1[N+](=O)[O-] | – | – | 53.1 | – | – | – | –
Cc1noc(C)c1NC(=O)N(C)C[C@H]1Oc2c(NS(=O)(=O)c3ccc(Cl)cc3)cccc2C(=O)N([C@H](C)CO)C[C@H]1C | · | · | · | – | · | · | ·
COc1cc(CC(=O)NCC2COc3ccccc3O2)cc(OC)c1OC (stereo not drawn) | – | – | 54.2 | – | – | – | –
COc1cccc(CNC(=O)CSc2nnc3c(n2)[nH]c2ccccc23)c1 | – | – | 56.0 | – | – | – | –
CNC[C@@H]1OCCCC[C@H](C)Oc2ccc(NC(=O)Nc3ccc(F)cc3)cc2C(=O)N([C@@H](C)CO)C[C@@H]1C | · | · | · | – | · | · | ·
Cc1noc(C)c1NC(=O)Nc1ccc2c(c1)CC(=O)N([C@@H](C)CO)C[C@@H](C)[C@@H](CN(C)Cc1ccc(-c3ccccc3)cc1)O2 | · | · | · | – | · | · | ·
O=C(CN1CCCCCC1)Nc1cccc([N+](=O)[O-])c1 | – | – | – | – | – | – | ·
SMILES | UHRF1 binding | LEDGF integ inh | NSD2 HMT inh | CASP6 VEID inh | TDP2 absorb | MBD2 inh | AlphaScreen art
Cc1cc(Br)c(NC(=O)Cn2c([N+](=O)[O-])cnc2C)cc1C | – | – | – | – | – | – | ·
C[C@@H]1CN([C@H](C)CO)C(=O)c2cccc(NC(=O)Nc3ccc(C(F)(F)F)cc3)c2O[C@@H]1CN(C)C(=O)Nc1ccc(F)cc1 | · | · | · | – | · | · | ·
COC(=O)c1c(NC(=O)C(C)C)sc(C(=O)N2CCOCC2)c1C | – | – | 104.9 | – | – | – | –
COc1ccc2ccccc2c1C1CC(=O)N2CN(C)CSC2=C1C#N (stereo not drawn) | – | – | 88.7 | – | – | – | –
CCC(CC)c1nnc(NC(=O)CCS(=O)(=O)Cc2ccccc2)s1 | – | – | 61.1 | – | – | – | –
O=C(O)CCCCCn1c(SCC(=O)c2ccc(O)c(O)c2)nc2ccsc2c1=O | – | – | 90.6 | · | – | – | –
CS(=O)(=O)c1ccc2c(c1)sc1nc(=O)c(/C=C3/C=CC(=O)C(O)=C3)c(N)n12 | – | – | 118.6 | – | – | – | 7.09µM
COc1cccc(C(C(=O)NC2CCCC2)N(C(=O)c2csnn2)C2CC2)c1 (stereo not drawn) | – | – | 99.0 | – | – | – | –
O=c1[nH]c2ccccc2c2nc3ccccn3c12 | – | – | · | · | – | – | ·
Cc1ccc(O)c(NC(=O)c2cc3nc4c(c(C(F)(F)F)n3n2)CCc2ccccc2-4)c1 | – | – | 69.8 | · | – | – | –
CCCNC(=O)Nc1ccc2c(c1)C(=O)N(C)C[C@H](OC)[C@@H](C)CN(C(=O)C1CCC1)[C@@H](C)CO2 | · | · | · | – | · | · | ·
CN(CC(=O)Nc1cccc(F)c1)C(=O)c1cc(-c2ccco2)nc2ccccc12 | – | – | – | – | – | – | ·
COCN(C#N)c1nc(OC)nc(OC)n1 | – | – | – | – | – | – | ·
COc1ccc(CCNC(=O)c2cccs2)cc1OC | – | – | – | – | – | – | ·
Cc1ccccc1SC1CCN(C(=O)C2CCC(=O)N(C3CC3)C2)CC1 (stereo not drawn) | – | – | – | – | – | – | ·
CC(C)C#Cc1cnc2c(c1)C(=O)N([C@@H](C)CO)C[C@@H](C)[C@@H](CN(C)C(=O)Cc1ccccn1)O2 | · | · | · | – | · | · | ·
CC(=O)Nc1ccc(N(C(=O)CNC(=O)c2ccco2)C(C(=O)NCC2CCCO2)c2ccccc2)cc1 (stereo not drawn) | – | – | 51.4 | – | – | – | –
CC(=O)c1sc(NC(=O)c2cc(-c3ccccc3)nn2-c2ccccc2)nc1C | – | – | – | – | – | – | ·
COc1ccccc1NC(=O)C(C)OC(=O)CCNS(=O)(=O)c1cccc(C(F)(F)F)c1 (stereo not drawn) | – | – | 105.2 | – | – | – | –
C[C@H](CO)N1C[C@H](C)[C@H](CN(C)C(=O)c2ccccc2)OCCCC[C@H](C)Oc2ccc(NC(=O)Nc3ccc(C(F)(F)F)cc3)cc2C1=O | · | · | · | – | · | · | ·
Oc1cccc(NC(=S)N=Nc2c(O)[nH]c3ccc(Br)cc23)c1 | – | – | 67.4 | – | – | – | –
C[C@H]1CCCCO[C@@H](CN(C)C(=O)c2ccncc2)[C@@H](C)CN([C@@H](C)CO)C(=O)c2cc(NS(=O)(=O)c3cn(C)cn3)ccc2O1 | · | · | · | – | · | · | ·
CCOc1ccc2nc(SCC(=O)NCc3ccco3)sc2c1 | – | – | 129.4 | · | – | – | –
